The target of this test is T1, Polyunsaturated fatty acid 5-lipoxygenase (Rattus norvegicus, UniProt P12527).
T1 sequence (P12527 whole entry): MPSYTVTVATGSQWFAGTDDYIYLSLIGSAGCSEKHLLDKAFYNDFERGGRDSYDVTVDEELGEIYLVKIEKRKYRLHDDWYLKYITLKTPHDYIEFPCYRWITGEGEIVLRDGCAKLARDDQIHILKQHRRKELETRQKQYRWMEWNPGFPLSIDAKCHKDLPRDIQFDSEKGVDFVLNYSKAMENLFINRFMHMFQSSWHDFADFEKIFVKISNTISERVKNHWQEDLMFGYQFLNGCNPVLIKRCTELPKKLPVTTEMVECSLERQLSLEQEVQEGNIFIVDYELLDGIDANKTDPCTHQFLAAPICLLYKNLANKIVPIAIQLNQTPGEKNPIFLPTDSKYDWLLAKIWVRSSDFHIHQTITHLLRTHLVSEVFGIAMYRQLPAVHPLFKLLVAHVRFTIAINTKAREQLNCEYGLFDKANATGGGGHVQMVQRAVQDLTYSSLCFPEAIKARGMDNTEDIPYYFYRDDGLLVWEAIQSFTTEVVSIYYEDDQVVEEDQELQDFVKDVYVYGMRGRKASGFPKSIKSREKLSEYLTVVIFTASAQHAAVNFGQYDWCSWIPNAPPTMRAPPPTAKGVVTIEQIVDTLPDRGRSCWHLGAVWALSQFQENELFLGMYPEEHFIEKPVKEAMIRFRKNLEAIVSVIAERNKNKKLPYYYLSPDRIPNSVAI
The test can be described thus: Inhibitory activity against 5-lipoxygenase obtained from rat basophilic leukemia cells. In outline: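 IC50 was determined against 5-LO in a broken RBL-1 cell assay, using a crude enzyme preparation from rat basophilic leukemia cells.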

Structures are written as SMILES.

The compound `Oc1oc(CCC#Cc2ccccc2CSc2ccccc2)c(O)c1O` [3,4-Dihydroxy-5-[4-(2-phenylsulfanylmethyl-phenyl)-but-3-ynyl]-5H-furan-2-one] gave an IC50 of 300 nM.

For orientation: IC50 means the point on the concentration scale where inhibition reaches its midpoint.

These data come from BindingDB's records for doi:10.1021/jm970034q (Oxis International, 1998).
